Measurements pooled from the literature.
Target: Serine/threonine-protein kinase Nek2 (NEK2, Homo sapiens, UniProt P51955)

The inhibition of `COc1cc2ncnc(Nc3ccc(Oc4ccccc4)cc3C)c2cc1OC` is reported as 1% (enzyme activity; inhibitor; 1 µM).
`C=CC(=O)Nc1cc(Nc2nccc(Nc3cc(Cl)c(F)cc3C(C)(C)O)n2)c(OC)cc1N1CC[C@@H](N(C)C)C1` has an inhibition of 5% (enzyme activity; inhibitor; 1 µM).
`COc1cc(Nc2cnc(C#N)c(O[C@H](C)CN(C)C)n2)ncc1-c1cnn(C)c1` gave a remaining activity of 58% (enzyme activity; inhibitor; radiometric; 1 µM).
With `COc1cc(/C=C/C(=O)CC(=O)/C=C/c2ccc(O)c(OC)c2)ccc1O` the activity vs control was 99% (enzyme activity; inhibitor; 1 µM).
With `CC(C)(O)[C@H]1CC[C@H](Nc2ccc3ncc(-c4cccc(C(F)(F)F)c4)n3n2)CC1` the remaining activity was 100% (enzyme activity; inhibitor; 1 µM).
`CNCc1ccc(-c2cc(-c3nc(-c4ccc(S(=O)(=O)C(C)C)cc4)cnc3N)on2)cc1` has an inhibition of 2% (enzyme activity; inhibitor; 2 µM).
`CC(C)CC(=O)N1CCc2nc(-c3ccc(Br)cc3)nc(N(C)Cc3ccccc3)c2C1` has a remaining binding of 100% (cell-free assay; competition with immobilised ligand; 0.1 µM).
With `CNc1cccc2cc(C(=O)Nc3ccc(C(=O)O)cc3)c(=O)[nH]c12` the inhibition was 3.2% (enzyme activity; inhibitor; 10 µM).
With `Cc1ccc(C(=O)Nc2ccc(CN3CCN(C)CC3)c(C(F)(F)F)c2)cc1C#Cc1cnc2cccnn12` the remaining activity was 92% (enzyme activity; inhibitor; 23.5 nM).
For `Nc1nc(Nc2ccccc2)sc1C(=O)c1c(F)cccc1F`, the remaining activity was 92% (enzyme activity; inhibitor; 10 µM).
With `FC(F)c1nc2ccccc2n1-c1nc(N2CCOCC2)nc(N2CCOCC2)n1` the remaining activity was 106% (enzyme activity; inhibitor; 10 µM).
`Cn1c2c(c3ccccc31)C(C#N)C(C)(C)NC2=O` (centres unmarked) gave a ΔTm of -0.1 °C (thermal stability; DSF; 10 µM).
With `CN(C)C1CCN(CC#Cc2nn(C3CCCC3)c3nc(NCc4ccccc4)ncc23)C1` (centres unmarked) the inhibition was 15% (enzyme activity; inhibitor; FRET; 10 µM).
The remaining binding of `CS(=O)(=O)NCC[C@H](NC(=O)c1cncc2c1cnn2-c1ccc(F)cc1)c1ccnc(S(C)(=O)=O)c1` is reported as 97% (cell-free assay; competition with immobilised ligand; 1 µM).
`CNC(=O)c1cc(Oc2ccc(NC(=O)Nc3ccc(Cl)c(C(F)(F)F)c3)cc2)ccn1` has an inhibition of -1% (enzyme activity; inhibitor; 0.3 µM).
For `Cc1noc([C@H]2C[C@@H](c3ccc(C(F)(F)F)cc3)CN(C(=O)N3CCS(=O)(=O)C3)C2)n1`, the remaining binding was 100% (cell-free assay; competition with immobilised ligand; 1 µM).
`Clc1ccc(Nc2nnc(Cc3ccncc3)c3ccccc23)cc1` has a remaining signal of 101% (cell-free assay; 0.5 µM).
With `CN(C)CC#Cc1ccc(OCCCc2sc(N3CCc4cccc(C(=O)Nc5nc6ccccc6s5)c4C3)nc2C(=O)O)c(F)c1` the remaining binding was 92% (cell-free assay; competition with immobilised ligand; 1 µM).
The ΔTm of `Cn1c2c(c3ccc(Cl)c(Cl)c31)C(C#N)C1(CCCC1)NC2=O` (centres unmarked) is reported as 0.3 °C (thermal stability; DSF; 10 µM).
With `Cc1ccc(Nc2nccc(N(C)c3ccc4c(C)n(C)nc4c3)n2)cc1S(N)(=O)=O` the inhibition was 91% (enzyme activity; inhibitor; 10 µM).
